# Activity calls are given as the source filed them. The calls are words filed in the database; no cut-off is given here.
# What was measured:
# Cannabinoid receptor 2 [1] = target: T1, Cannabinoid receptor 2 (Homo sapiens, UniProt P34972); experiment: Agonist activity at human recombinant CB2 receptor expressed in HEK cells assessed as calcium mobilization by FLIPR relative to CP-55940; type: functional, cell-based; conditions: HEK293
# Outline: (§1)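 HEK cells stably coexpressing human CB2 and chimeric Gαq/o5 protein, seeded 75,000/well one day before; no-wash calcium dye.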
# Cannabinoid receptor 2 [2] = target: T1, Cannabinoid receptor 2; experiment: Displacement of [3H]CP-55940 from human recombinant CB2 receptor expressed in HEK cells; type: cell-based, HEK293; conditions: read-out: Ki
# Rattus norvegicus [3] = species: Rattus norvegicus; experiment: Antiinflammatory activity against rat CFA-induced chronic inflammatory thermal hyperalgesia model assessed as effect on paw withdrawal latency; type: functional, organism-based
# Outline: (§2)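 Rats given 150 µL of 50% CFA in PBS into right hind plantar paw; thermal hyperalgesia tested 48 h later. Compound in 5% DMSO/95% PEG; PWL read 30 min post dose in ipsilateral and contralateral paws, 3 trials ~5 min apart, mean of two shortest latencies. n = 6 per dose; compared against vehicle. Antagonist pretreatment group included.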
# Cannabinoid receptor 2 [4] = target: T1, Cannabinoid receptor 2; experiment: Agonist activity at human recombinant CB2 receptor expressed in HEK cells assessed as calcium mobilization by FLIPR; type: functional, cell-based, HEK293; outline: as §1
# Rattus norvegicus [5] = species: Rattus norvegicus; experiment: Antiinflammatory activity against CB2 receptor antagonist SR-144528-pretreated rat CFA-induced chronic inflammatory thermal hyperalgesia model assessed as effect on paw withdrawal latency; type: functional, organism-based; outline: as §2
# Cannabinoid receptor 1 = Cannabinoid receptor 1 (Homo sapiens, UniProt P21554); experiment: Displacement of [3H]CP-55940 from human recombinant CB1 receptor expressed in HEK cells; type: cell-based, HEK293
# Homo sapiens = species: Homo sapiens; experiment: Selectivity for human recombinant CB2 receptor over human recombinant CB1 receptor
# Outline: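 Ki ratio from [3H]CP-55940 (0.5 nM) competition binding: human CB1 membranes from stably expressing […] cells versus human CB2 membranes from stably expressing HEK cells. Tris-HCl pH 7.4 buffer with EDTA, MgCl2, BSA; 90 min at 30 °C; filtration counting; nonspecific with 10 µM unlabeled ligand; ≥3 experiments in duplicate.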
# Rattus norvegicus [6] = species: Rattus norvegicus; experiment: Antiinflammatory activity against CB1 receptor antagonist SR-141716A-pretreated rat CFA-induced chronic inflammatory thermal hyperalgesia model assessed as effect on paw withdrawal latency; type: functional, organism-based
# Outline: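 Rats received 150 µL of 50% CFA in PBS into the right hind plantar paw. Thermal hyperalgesia was tested 48 h later after antagonist pretreatment, dosing in 5% DMSO/95% PEG vehicle, n = 6 per dose. Paw withdrawal latency was measured 30 min post-dose in the ipsilateral and contralateral paws, with 3 trials about 5 min apart. The value is the mean of the two shortest latencies, compared with vehicle.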
# Sequence of Cannabinoid receptor 1 (P21554 whole entry): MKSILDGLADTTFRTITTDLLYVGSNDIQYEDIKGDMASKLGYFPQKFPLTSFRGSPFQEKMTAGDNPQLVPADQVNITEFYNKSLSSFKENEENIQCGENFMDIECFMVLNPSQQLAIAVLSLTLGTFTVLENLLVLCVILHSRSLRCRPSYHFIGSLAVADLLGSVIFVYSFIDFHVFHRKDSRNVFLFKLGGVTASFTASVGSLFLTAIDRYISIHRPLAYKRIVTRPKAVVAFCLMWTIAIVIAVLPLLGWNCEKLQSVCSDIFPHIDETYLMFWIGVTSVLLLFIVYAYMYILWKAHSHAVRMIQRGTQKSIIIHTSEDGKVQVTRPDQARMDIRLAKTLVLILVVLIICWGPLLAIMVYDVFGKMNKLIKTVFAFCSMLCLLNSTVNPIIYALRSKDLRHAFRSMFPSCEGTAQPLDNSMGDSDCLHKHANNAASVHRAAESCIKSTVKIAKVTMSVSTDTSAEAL
# T1 sequence (P34972 whole entry): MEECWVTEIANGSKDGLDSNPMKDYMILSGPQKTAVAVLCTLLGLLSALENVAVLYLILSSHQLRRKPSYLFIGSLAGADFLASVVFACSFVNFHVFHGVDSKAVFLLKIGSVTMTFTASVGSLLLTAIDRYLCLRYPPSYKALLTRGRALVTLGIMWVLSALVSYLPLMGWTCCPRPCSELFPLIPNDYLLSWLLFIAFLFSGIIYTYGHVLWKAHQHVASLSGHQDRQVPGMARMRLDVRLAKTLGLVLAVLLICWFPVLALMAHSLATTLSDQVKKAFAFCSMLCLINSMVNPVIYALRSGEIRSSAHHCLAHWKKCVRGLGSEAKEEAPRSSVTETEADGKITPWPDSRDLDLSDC
Compound,Activity (Cannabinoid receptor 2 [1]) [%],Ki (Cannabinoid receptor 2 [2]) [µM],Activity (Rattus norvegicus [3]),EC50 (Cannabinoid receptor 2 [4]) [µM],Activity (Rattus norvegicus [5]),Ki (Cannabinoid receptor 1; read-out: Ki) [µM],Ratio Ki (Homo sapiens),Activity (Rattus norvegicus [6]),"Ki (Cannabinoid receptor 1; hek293, read-out: Ki) [µM]",Ki (Cannabinoid receptor 1; read-out: Log Ki (converted)) [µM]
CC1(C)C(C(=O)c2cn(CC3CCOCC3)c3cccc(O)c23)C1(C)C,94,0.0039,Dose-dependent effect,0.064,,,,,,
Cc1ccc(Cn2nc(C(=O)NC3C(C)(C)C4CC[C@@]3(C)C4)cc2-c2ccc(Cl)c(C)c2)cc1 (stereo partly specified),,,,,inactive,,,,,
CC1(C)C(C(=O)c2cn(CC3CCOCC3)c3cc(-c4ccccc4)ccc23)C1(C)C,,0.00041,inactive,> 10,,0.228,556,,,
CC1(C)C(C(=O)c2cn(CC3CCOCC3)c3c(F)c(F)c(F)c(F)c23)C1(C)C,88,0.005,,0.037,,0.066,13,,,
COc1cccc2c1c(C(=O)C1C(C)(C)C1(C)C)cn2CC1CCOCC1,37,0.0033,,0.081,,1.09,330,,,
CC1(C)C(C(=O)c2cn(CCN3CCOCC3)c3ccccc23)C1(C)C,71,0.0044,Active,0.014,,,,,,
Cc1c(C(=O)NN2CCCCC2)nn(-c2ccc(Cl)cc2Cl)c1-c1ccc(Cl)cc1,,,,,,,,Active,,
Cc1c(C(=O)C2C(C)(C)C2(C)C)c2ccccc2n1CCN1CCOCC1,60,0.027,,0.227,,> 10,> 370,,,
CC1(C)C(C(=O)c2cn(CC3CCOCC3)c3ccc(Cl)cc23)C1(C)C,69,0.003,,0.092,,0.512,171,,,
CC1(C)C(C(=O)c2cn(CC3CCOCC3)c3ccc(N)cc23)C1(C)C,80,0.0093,,0.01,,,108,,> 1,> 1

# Reference: ChEMBL document CHEMBL1144013, “Indol-3-yl-tetramethylcyclopropyl ketones: effects of indole ring substitution on CB2 cannabinoid receptor activity” (J Med Chem, 2008)
